Source: ChEMBL document CHEMBL4177770, “Discovery of MK-6169, a Potent Pan-Genotype Hepatitis C Virus NS5A Inhibitor with Optimized Activity against Common Resistance-Associated Substitutions” (J Med Chem, 2018)
Numbering of substitutions follows the chain as printed.

Assays:
[1] = test system: Hepatitis C virus subtype 1a; experiment: Resistance ratio of EC90 for NS5A Y93H mutant in HCV genotype 1a infected in HuH7 replicon cells to EC90 for NS5A in HCV genotype 1a infected in HuH7 replicon cells; type: cell-based
[2] = Resistance ratio of EC90 for NS5A in HCV genotype 1b infected in HuH7 replicon cells to EC90 for NS5A in HCV genotype 1a infected in HuH7 replicon cells; type: cell-based
[3] = Resistance ratio of EC90 for NS5A L31M mutant in HCV genotype 2b infected in HuH7 replicon cells to EC90 for NS5A in HCV genotype 1a infected in HuH7 replicon cells; type: cell-based
[4] = target: T1, Nonstructural protein 5A (Hepatitis C virus) (UniProt Q5L478); experiment: Inhibition of NS5A in HCV genotype 4a infected in HuH7 replicon cells assessed as decrease in viral replication after 3 days by RT-PCR method; type: cell-based; details: Hepatitis C virus subtype 4a
T1 sequence (whole entry): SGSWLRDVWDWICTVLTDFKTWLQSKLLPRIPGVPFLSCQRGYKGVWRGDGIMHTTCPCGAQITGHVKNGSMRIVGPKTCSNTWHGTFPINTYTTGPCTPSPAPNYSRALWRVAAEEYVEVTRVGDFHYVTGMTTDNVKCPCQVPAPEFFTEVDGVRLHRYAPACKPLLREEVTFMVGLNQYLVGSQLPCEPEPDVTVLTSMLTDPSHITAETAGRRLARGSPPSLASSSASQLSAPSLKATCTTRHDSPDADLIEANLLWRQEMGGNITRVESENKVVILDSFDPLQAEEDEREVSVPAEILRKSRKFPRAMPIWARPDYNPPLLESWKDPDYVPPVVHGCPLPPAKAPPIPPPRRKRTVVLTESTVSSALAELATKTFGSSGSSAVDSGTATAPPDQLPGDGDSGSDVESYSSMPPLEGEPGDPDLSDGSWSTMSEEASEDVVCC

[5] = target: T1, Nonstructural protein 5A (Hepatitis C virus); experiment: Inhibition of NS5A L31M mutant in HCV genotype 2b infected in HuH7 replicon cells assessed as decrease in viral replication after 3 days by RT-PCR method; type: cell-based; details: Hepatitis C virus subtype 2b
[6] = test system: T2, Nonstructural protein 5A (Hepatitis C virus), Q5L478 [Y93H]; experiment: Inhibition of NS5A Y93H mutant in HCV genotype 1a infected in HuH7 replicon cells assessed as decrease in viral replication after 3 days by RT-PCR method; type: cell-based; details: Hepatitis C virus subtype 1a
T2 sequence (whole entry): T1 sequence (whole entry) with Y93H

[7] = test system: Hepatitis C virus subtype 1a; experiment: Resistance ratio of EC90 for NS5A L31V mutant in HCV genotype 1a infected in HuH7 replicon cells to EC90 for NS5A in HCV genotype 1a infected in HuH7 replicon cells; type: cell-based
[8] = Resistance ratio of EC90 for NS5A in HCV genotype 3a infected in HuH7 replicon cells to EC90 for NS5A in HCV genotype 1a infected in HuH7 replicon cells; type: cell-based
[9] = target: T1, Nonstructural protein 5A (Hepatitis C virus); experiment: Inhibition of NS5A in HCV genotype 1a infected in HuH7 replicon cells assessed as decrease in viral replication after 3 days by RT-PCR method; type: cell-based; details: Hepatitis C virus subtype 1a
[10] = Resistance ratio of EC90 for NS5A in HCV genotype 4a infected in HuH7 replicon cells to EC90 for NS5A in HCV genotype 1a infected in HuH7 replicon cells; type: cell-based
[11] = target: T1, Nonstructural protein 5A (Hepatitis C virus); experiment: Inhibition of NS5A in HCV genotype 1b infected in HuH7 replicon cells assessed as decrease in viral replication after 3 days by RT-PCR method; type: cell-based; details: Hepatitis C virus subtype 1b
[12] = target: T1, Nonstructural protein 5A (Hepatitis C virus); experiment: Inhibition of NS5A L31V mutant in HCV genotype 1a infected in HuH7 replicon cells assessed as decrease in viral replication after 3 days by RT-PCR method; type: cell-based; details: Hepatitis C virus subtype 1a
[13] = target: T1, Nonstructural protein 5A (Hepatitis C virus); experiment: Inhibition of NS5A in HCV genotype 3a infected in HuH7 replicon cells assessed as decrease in viral replication after 3 days by RT-PCR method; type: cell-based; details: Hepatitis C virus subtype 3a
[14] = Half life in Wistar Han rat at 2 mg/kg, iv by LC/MS method; type: ADME, organism-based; details: in vivo
In short: (§1)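 Male Wistar Han rats, two per group, dosed IV at 2 mg/kg in 60% PEG200. Plasma was obtained by centrifuging the blood, and compound concentrations were measured by LC/MS.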

[15] = Clearance in Wistar Han rat at 2 mg/kg, iv by LC/MS method; type: ADME, organism-based; details: in vivo; in short: as §1
[16] = Oral bioavailability in Wistar Han rat at 10 mg/kg by LC/MS method; type: ADME, organism-based; details: in vivo
In short: (§2)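 Male Wistar Han rats, two per dosing group, dosed orally at 10 mg/kg in 10% TWEEN. Plasma was separated from collected blood by centrifugation and analysed by LC/MS.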

[17] = AUC in Wistar Han rat at 10 mg/kg, po by LC/MS method; type: ADME, organism-based; details: in vivo; in short: as §2
[18] = Cmax in Wistar Han rat at 10 mg/kg, po by LC/MS method; type: ADME, organism-based; design: dose 10 mg/kg, route oral; details: in vivo; in short: as §2

| SMILES | Ratio [1] | Ratio [2] | Ratio [3] | EC90 [4] [pM] | EC90 [5] [pM] | EC90 [6] [pM] | Ratio [7] | Ratio [8] | EC90 [9] [pM] | Ratio [10] | EC90 [11] [pM] | EC90 [12] [pM] | EC90 [13] [pM] | half-life [14] [h] | clearance [15] [mL/min/kg] | bioavailability [16] [%] | AUC [17] [µM·h] | Cmax [18] [nM] |
| --- | --- | --- | --- | --- | --- | --- | --- | --- | --- | --- | --- | --- | --- | --- | --- | --- | --- | --- |
| COC(=O)N[C@H](C(=O)N1CCC[C@H]1c1ncc(-c2cc(F)c3c(c2)O[C@@H](c2ccc4c(c2)CCCO4)n2c-3cc3cc(-c4cnc([C@@H]5CCCN5C(=O)[C@@H](NC(=O)OC)C5CCOCC5)[nH]4)ccc32)[nH]1)C(C)C | < 10 | < 10 | < 10 | 6 | 1070 | 356 | < 10 | < 10 | 5 | < 10 | 3 | 7 | 9 |  |  |  |  |  |
| COC(=O)N[C@H](C(=O)N1CCC[C@H]1c1ncc(-c2cc(F)c3c(c2)O[C@@H](c2cc4c(s2)CCC4)n2c-3cc3cc(-c4cnc([C@@H]5CCCN5C(=O)[C@@H](NC(=O)OC)C5CCOCC5)[nH]4)ccc32)[nH]1)C(C)C | < 10 | < 10 | < 10 | 4 | 64 | 39 | < 10 | < 10 | 5 | < 10 | 5 | 13 | 22 |  |  |  |  |  |
| COC(=O)N[C@H](C(=O)N1CCC[C@H]1c1ncc(-c2cc(F)c3c(c2)O[C@@H](c2ccc4c(c2)OCCC4)n2c-3cc3cc(-c4cnc([C@@H]5CCCN5C(=O)[C@@H](NC(=O)OC)C5CCOCC5)[nH]4)ccc32)[nH]1)C(C)C | < 10 | < 10 | < 10 | 7 | 19 | 35 | < 10 | < 10 | 4 | < 10 | 6 | 5 | 8 | 3.2 | 11 | 0.8 | 0.13 | 32 |
